Screening data (PubChem BioAssay)
An excerpt weighted towards active compounds, which were near 1.4% of everything screened.
EBNA-1 inh: EBNA-1 DNA-binding inhibitors, primary screen, biochemical, fluorescence polarization | AID 1950, 2009 | inhibition, % at 14.8 µM | actives 0.34% (n = 300,000); in the data active = inhibition above about 28%
Fh CTSL1 inh: Fasciola hepatica cathepsin L1 inhibitors, primary screen, counter-screen for PFM18AAP inhibitor project, biochemical, QFRET, fluorogenic peptide substrate; recombinant F. hepatica cathepsin L1, Z-Leu-Arg-MCA fluorescence; inhibition, % at 5.96 µM; actives 0.49% (n = 300,000); AID 1906, 2009;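 active = inhibition above the mean of all tested compounds plus 3 SD, set per screening campaign, cut at about 17% in these data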;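 also: 0% = plate median of test compound wells and 100% = 1 µM Z-Phe-Ala-diazomethylketone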
ZTA DNA inh: blocks Epstein-Barr virus ZTA, an EBNA-1 counter-screen; actives 0.15% (n = 320,000); ZTA-DNA binding, fluorescence polarization; inhibition, % at 11 µM; in the data active = inhibition above about 33%
Target sequence (P03206 whole entry, looked up): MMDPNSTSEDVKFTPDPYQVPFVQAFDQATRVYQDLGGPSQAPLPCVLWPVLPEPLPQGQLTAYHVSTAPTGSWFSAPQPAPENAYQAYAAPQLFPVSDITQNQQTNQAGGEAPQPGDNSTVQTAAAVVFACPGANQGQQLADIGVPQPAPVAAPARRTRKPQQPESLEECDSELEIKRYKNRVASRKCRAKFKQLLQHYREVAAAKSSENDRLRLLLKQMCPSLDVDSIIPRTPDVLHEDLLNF
NS3 helicase inh: inhibitors of HCV NS3 helicase, primary screen, biochemical, Cy5 molecular beacon fluorescence; Hepatitis C virus NS3 helicase; NS3 helicase DNA unwinding; inhibition, % at 10.9 µM; actives 0.56% (n = 290,000); AID 1800, 2009;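 active = inhibition above the mean of all tested compounds plus 3 SD, set per campaign, cut at about 35% in these data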;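 also: 0% = DMSO wells and 100% = thioflavine S control wells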
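test system = hepatitis C virus NS3 helicase domain fragment enzyme | reagent = annealed dual-labelled DNA beacon duplex, ATP-started | times = 1 h at 25 °C | detection = Cy5 fluorescence, 0 and 60 min reads | read-out basis = percent inhibition from t60/t0 fluorescence ratio | control set = DMSO and thioflavine S | replication = one well per compound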
NS3 helicase cf: HCV NS3 helicase inhibitors, retest, confirmation, biochemical, Cy5 molecular beacon fluorescence, triplicate. shares compounds with NS3 helicase inh. NS3 helicase DNA unwinding. inhibition, % at 10.9 µM. actives 31% (n = 1,600). AID 1943, 2009;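 active = inhibition above the mean of all tested compounds plus 3 SD, cutoff set per campaign, cut at about 36% in these data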
DNA FID counter: compounds displacing fluorescent DNA intercalator, artefact control for HCV NS3 helicase inhibitor project, biochemical, FID fluorescence, triplicate. inhibition, % at 7.9 µM. DNA fluorescent intercalator displacement. AID 1945, 2009. shares compounds with NS3 helicase inh. actives 4% (n = 1,600); in the data active = inhibition above about 37%;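 also: 0% = vehicle and 100% = reference compound; higher means more displacement of ethidium bromide from the DNA hairpin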
FID counter DR: compounds displacing fluorescent intercalator from DNA, dose response, counter-screen for HCV NS3 helicase inhibitor project, biochemical, fluorescence | shares compounds with NS3 helicase inh | fluorescent intercalator displacement from DNA | IC50, µM | 120 tested, under 10 active; call rule not given here
The depositor's hits bear a star; x = not tested or not shown; + = active, no number.

SMILES	EBNA-1 inh	Fh CTSL1 inh	ZTA DNA inh	NS3 helicase inh	NS3 helicase cf	DNA FID counter	others
CCN(CC)c1ccc(N=Cc2ccccc2[N+](=O)[O-])cc1	177*	-7	+	41*	2	15
CN1CCN(S(=O)(=O)c2ccc(N3CCN(C(c4ccccc4)c4ccccc4)CC3)nc2)CC1	-2	0	-4	43*	8	51*
COc1ccc(-n2c(Cc3cccn3C)nnc2SCC(=O)NCc2ccccc2Cl)cc1	5	3	3	47*	-12	-28
CC(C)=CCc1c(-c2ccc(O)cc2O)oc2cc3c(c(O)c2c1=O)C=CC(C)(C)O3	-26	-3	-15	x	x	x
COc1cccc(C(=O)N2CCSC2=S)c1	5	3	12	-5	x	x
Cc1ccc(-n2nnnc2SCc2ccc(C(=O)O)cc2)cc1C	-3	-1	-18	37*	-14	-7
Cc1ccc(NC(=O)CSc2nnc(-c3ccco3)c(-c3ccco3)n2)cc1	-5	8	-2	42*	87*	19
O=C(O)/C=C/c1coc2ccc(F)cc2c1=O	10	2	9	-6	x	x
CCOC(=O)C(=CNc1cc(Cl)c(-c2ccco2)c(Cl)c1)C(=O)OCC	4	15	6	46*	-5	-20
CCNc1nc(NCC)nc(N/N=C/c2ccc([N+](=O)[O-])o2)n1	4	12	2	-2	x	x
CCCNC(=O)c1ccc2c(=O)c(O)c(-c3ccc(Cl)c([N+](=O)[O-])c3)[nH]c2c1	7	4	18	x	x	x
COc1ccccc1-c1cc(C(=O)N2CCc3ccccc3C2)c2ccccc2n1	-11	1	1	37*	-17	-41
O=C(NNC(=O)c1ccccc1-n1cccc1)c1ccc(Cl)cc1Cl	2	-2	5	3	x	x
Cc1ccc(Nc2cc(C)nn2-c2nc(C)cc(=O)[nH]2)cc1	7	5	-1	39*	-3	-30
COCCn1c(=NC(=O)c2cc(-c3cccs3)nc3ccccc23)sc2cc(S(N)(=O)=O)ccc21	5	3	12	64*	-3	0
Cn1cccc1CC(=O)NNC(=O)Nc1ccc(Cl)cc1	6	0	6	10	x	x
Cc1cc(C)nc(NS(=O)(=O)c2ccc(NC(=O)c3ccc(N4C(=O)CCC4=O)cc3)cc2)n1	5	-3	-5	60*	-21	12
COc1cccc(C(=O)NC(=O)Nc2cc(C)on2)c1	2	-2	-3	5	x	x
CCOC(=O)N1CCN(S(=O)(=O)c2ccc(OCC(=O)OC)c(C)c2)CC1	3	-3	-13	2	x	x
COc1cnc(-c2ccccn2)nc1Oc1ccccc1	13	-1	16	-4	x	x
C#CCOc1c(Br)cc(/C=C2/C(=O)ON=C2C)cc1OCC	2	-3	-18	4	x	x
N#Cc1c(F)cccc1N1CCOCC1	10	-2	9	6	x	x
CN(Cc1cccs1)C(=O)/C=C/c1ccccc1[N+](=O)[O-]	1	-5	-2	61*	-10	9
Cc1c(NC(=O)CN2C(=O)NC(C)(c3ccccc3Cl)C2=O)c(=O)n(-c2ccccc2)n1C (centres undefined)	8	0	4	11	x	x
Cc1nc(Nc2ccc(Cl)cc2)c2oc3ccccc3c2n1	0	1	-1	22	x	x
COc1cc(NC(=O)CSc2ccc(-c3ccco3)nn2)cc(OC)c1	10	3	-8	36*	-12	0
S=c1[nH]nc(Cc2ccc(Cl)cc2)n1-c1ccc2c(c1)OCCO2	3	-1	5	4	x	x
CSc1nnc(-c2ccco2)c(-c2ccco2)n1	10	53*	2	37*	25	14
